Results from ChEMBL document CHEMBL3352368, “Amino derivatives of indolone-N-oxide: preparation and antiplasmodial properties” (Eur J Med Chem, 2014).

Key:
[1] = Cytotoxicity against human MCF7 cells assessed as decrease in cell viability after 48 hrs by XTT assay; assay type: cell-based
Summary of the method: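 MCF-7 cells grown as for parasite culture but with 10% fetal calf serum in place of human serum; trypsinized and seeded at 2 × 10^4 cells/well, incubated overnight, then compound added at final 1, 10 and 100 […] mL1. Viability read by XTT reduction after 48 h drug contact; experiments run twice in triplicate.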

[2] = tested on: Plasmodium falciparum; test: Antiplasmodial activity against chloroquine-resistant Plasmodium falciparum FcB1 infected in human RBC assessed as [3H]-hypoxanthine incorporation after 48 hrs by liquid scintillation counting analysis; assay type: functional, organism-based
Summary of the method: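 FcB1 maintained in RPMI 1640 with L-glutamine, 25 mM HEPES, 10% human serum, group O RBCs, 5% CO2; synchronized by magnetic enrichment then D-sorbitol lysis. Serial dilutions in culture medium; [3H]-hypoxanthine added at 24 h, harvest at 48 h after freeze-thaw. IC50 by linear regression on linear segments of semilog inhibition curves; triplicate, three repeats.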

[3] = Selectivity index, ratio of CC50 for human MCF7 cells to IC50 for chloroquine-resistant Plasmodium falciparum FcB1; assay type: functional
[4] = tested on: Plasmodium berghei; test: In vivo antimalarial activity against Plasmodium berghei ANKA assessed as inhibition of parasitemia at 30 mg/kg/day; assay type: functional
[5] = Half life in human liver microsomes; assay type: ADME

## O=C1C(c2ccccc2)=[N+]([O-])c2cc([N+](=O)[O-])c(/C=C(\Cl)c3ccccc3)cc21
[1]
  CC50 at 48 h: 59 µM
[2]; Plasmodium falciparum, FcB1
  IC50: 0.84 µM
[3]
  Ratio CC50/IC50: 70

## Nc1ccc(C2=[N+]([O-])c3ccccc3C2=O)cc1
[1]
  CC50 at 48 h: 13 µM
[2]; Plasmodium falciparum, FcB1
  IC50: 0.168 µM
[3]
  Ratio CC50/IC50: 77

## COc1ccc2c(c1)[N+]([O-])=C(c1ccc(N)cc1)C2=O
[1]
  CC50 at 48 h: 12.7 µM
[2]; Plasmodium falciparum, FcB1
  IC50: 0.024 µM
[3]
  Ratio CC50/IC50: 528

## COc1ccc2c(c1)C(=O)C(c1ccc(N)cc1)=[N+]2[O-].Cl
[1]
  CC50 at 48 h: 9.7 µM
[2]; Plasmodium falciparum, FcB1
  IC50: < 0.003 µM
[3]
  Ratio CC50/IC50: >3233

## COc1ccc2c(c1)C(=O)C(c1ccc(N(C)C)cc1)=[N+]2[O-].Cl
[1]
  CC50 at 48 h: 33.7 µM
[2]
  IC50: < 0.0003 µM
[3]
  Ratio CC50/IC50: >112333

## COc1ccc2c(c1)C(=O)C(c1ccc(N(C)C)c(C)c1)=[N+]2[O-]
[1]
  CC50 at 48 h: 35.4 µM
[2]; Plasmodium falciparum, FcB1
  IC50: 0.04 µM
[3]
  Ratio CC50/IC50: 885

## CCCCNc1ccc(C2=[N+]([O-])c3ccc(OC)cc3C2=O)cc1
[1]
  CC50 at 48 h: 43.2 µM
[2]; Plasmodium falciparum, FcB1
  IC50: 0.021 µM
[3]
  Ratio CC50/IC50: 2057

## COc1ccc2c(c1)C(=O)C(c1ccc(N3CCOCC3)cc1)=[N+]2[O-]
[1]
  CC50 at 48 h: > 29.5 µM
[2]; Plasmodium falciparum, FcB1
  IC50: 0.0065 µM
[3]
  Ratio CC50/IC50: >4538.5

## COc1ccc2c(c1)C(=O)C(c1cccnc1)=[N+]2[O-]
[1]
  CC50 at 48 h: 17.3 µM
[2]; Plasmodium falciparum, FcB1
  IC50: 0.161 µM
[3]
  Ratio CC50/IC50: 107

## O=C1C(c2ccc(Cl)cc2)=[N+]([O-])c2cccnc21
[2]; Plasmodium falciparum, FcB1
  IC50: > 2.72 µM

## O=C1C(c2ccc(Cl)cc2)=[N+]([O-])c2cc[n+]([O-])cc21
[2]; Plasmodium falciparum, FcB1
  IC50: > 5.44 µM

## CN(C)c1ccc(C2=[N+]([O-])c3cc(N)ccc3C2=O)cc1
[1]
  CC50 at 48 h: 21.3 µM
[2]; Plasmodium falciparum, FcB1
  IC50: 12.3 µM
[3]
  Ratio CC50/IC50: 1.8

## Nc1ccc2c(c1)[N+]([O-])=C(c1ccc(Cl)cc1)C2=O
[1]
  CC50 at 48 h: 11 µM
[2]; Plasmodium falciparum, FcB1
  IC50: 0.183 µM
[3]
  Ratio CC50/IC50: 60

## COc1ccc(C2=[N+]([O-])c3cc(N)ccc3C2=O)cc1
[1]
  CC50 at 48 h: > 37.3 µM
[2]; Plasmodium falciparum, FcB1
  IC50: 1.56 µM
[3]
  Ratio CC50/IC50: >33

## COc1ccc2cc(C3=[N+]([O-])c4cc(N)ccc4C3=O)ccc2c1
[1]
  CC50 at 48 h: 7.8 µM
[2]; Plasmodium falciparum, FcB1
  IC50: 1.32 µM
[3]
  Ratio CC50/IC50: 6

## Nc1ccc2c(c1)[N+]([O-])=C(CCCN1C(=O)c3ccccc3C1=O)C2=O
[1]
  CC50 at 48 h: 6.6 µM
[2]; Plasmodium falciparum, FcB1
  IC50: 8.3 µM
[3]
  Ratio CC50/IC50: 0.8

## CCOC(=O)c1ccc2c(c1)[N+]([O-])=C(c1ccccc1)C2=O
[1]
  CC50 at 48 h: 26.4 µM
[2]; Plasmodium falciparum, FcB1
  IC50: 0.284 µM
[3]
  Ratio CC50/IC50: 91.9

## COc1ccc2c(c1)C(=O)C(c1ccc(N(C)C)cc1)=[N+]2[O-]
[4]
  inhibition in vivo at 30 mg/kg/day: 15.3%
[2]
  IC50: < 0.003 µM
[3]
  Ratio CC50/IC50: >14623

## O=C1C(c2ccc(Cl)cc2)=[N+]([O-])c2cc3c(cc21)OCO3
[4]
  inhibition in vivo at 30 mg/kg/day: 62.1%
[5]
  half-life: < 1 min

## C[C@H]1[C@H](OC(=O)CCC(=O)O)O[C@@H]2O[C@@]3(C)CC[C@H]4[C@H](C)CC[C@@H]1[C@@]24OO3 [SODIUM ARESUNATE]
[2]; Plasmodium falciparum, FcB1
  IC50: 0.006 µM
